We go through nine compounds from ChEMBL document CHEMBL1140228, “Identification of small molecular weight inhibitors of Src homology 2 domain-containing tyrosine phosphatase 2 (SHP-2) via in silico database screening combined with experimental assay” (J Med Chem, 2008).

Broadly, the inhibition is the change of the read-out against control, counted positive when it falls. High values mean strong suppression, low ones little suppression.

In test [1] the target is T1, Tyrosine-protein phosphatase non-receptor type 11 (Homo sapiens) (UniProt Q06124).
T1 sequence (whole entry): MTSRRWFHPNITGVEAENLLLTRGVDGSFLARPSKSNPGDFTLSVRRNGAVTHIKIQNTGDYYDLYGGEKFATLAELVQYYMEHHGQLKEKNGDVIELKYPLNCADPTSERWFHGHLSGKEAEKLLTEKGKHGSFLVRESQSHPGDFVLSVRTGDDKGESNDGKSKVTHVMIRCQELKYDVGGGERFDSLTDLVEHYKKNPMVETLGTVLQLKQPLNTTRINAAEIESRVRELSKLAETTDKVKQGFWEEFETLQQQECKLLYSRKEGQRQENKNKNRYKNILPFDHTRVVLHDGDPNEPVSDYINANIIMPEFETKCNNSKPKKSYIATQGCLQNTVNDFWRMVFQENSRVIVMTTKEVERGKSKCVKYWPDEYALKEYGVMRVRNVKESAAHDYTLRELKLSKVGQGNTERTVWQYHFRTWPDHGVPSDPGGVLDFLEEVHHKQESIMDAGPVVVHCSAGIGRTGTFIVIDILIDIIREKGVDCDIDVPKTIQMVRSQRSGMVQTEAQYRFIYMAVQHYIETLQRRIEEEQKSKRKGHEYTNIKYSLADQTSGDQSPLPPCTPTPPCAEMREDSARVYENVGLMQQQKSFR
As to the kind of experiment: Binding affinity to SHP2 PTP domain assessed as quenching of enzyme fluorescence by fluorescence titration assay. A digest of the protocol: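 Tryptophan fluorescence quenching of GST-SHP-2 PTP domain held at 3 μM in 20 mM Tris-HCl pH 7.5, titrated with increasing compound. Excitation 295 nm, emission 360–500 nm. Compound-alone fluorescence subtracted. Intensities are relative, not corrected for detector response.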

In test [2] the test system is T2, Tyrosine-protein phosphatase non-receptor type 11 (Mus musculus), P35235 [D61G].
T2 sequence (whole entry): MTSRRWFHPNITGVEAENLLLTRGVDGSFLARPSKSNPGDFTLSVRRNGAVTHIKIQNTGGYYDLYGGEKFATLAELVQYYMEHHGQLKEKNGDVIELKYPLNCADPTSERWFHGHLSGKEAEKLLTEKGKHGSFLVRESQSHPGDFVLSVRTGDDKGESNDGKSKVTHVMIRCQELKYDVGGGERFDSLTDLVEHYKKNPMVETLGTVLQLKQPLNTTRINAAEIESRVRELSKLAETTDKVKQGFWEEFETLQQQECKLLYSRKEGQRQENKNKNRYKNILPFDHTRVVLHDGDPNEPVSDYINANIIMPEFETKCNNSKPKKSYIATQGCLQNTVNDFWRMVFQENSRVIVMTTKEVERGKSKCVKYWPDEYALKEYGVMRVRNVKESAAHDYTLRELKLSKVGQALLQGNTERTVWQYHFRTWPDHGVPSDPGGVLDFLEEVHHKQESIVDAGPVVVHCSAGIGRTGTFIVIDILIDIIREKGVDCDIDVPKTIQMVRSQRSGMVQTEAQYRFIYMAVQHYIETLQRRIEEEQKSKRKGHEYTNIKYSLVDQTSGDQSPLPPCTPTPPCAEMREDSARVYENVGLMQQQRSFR
The test can be described thus: Inhibition of EGF-induced SHP2 D61G mutant activation in mouse embryonic fibroblasts by immunocomplex phosphatase assay. A digest of the protocol: (§1)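 WT or SHP-2 D61G/D61G knock-in MEFs starved overnight in serum-free medium, compound (100 μM) for the last 1 h, then EGF 10 min (50 ng/mL in methods, 20 ng/mL in legend). RIPA lysates (500 μg) immunoprecipitated with anti-SHP-2, washed in HNTG, then assayed by malachite green phosphatase assay.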

For test [3], the target named is T3, Tyrosine-protein phosphatase non-receptor type 11 (Mus musculus) (UniProt P35235).
T3 sequence (whole entry): T1 sequence (whole entry) with M450V, A550V, K590R
The test can be described thus: Inhibition of EGF-induced SHP2 activation in mouse embryonic fibroblasts by immunocomplex phosphatase assay. In a few lines:
as §1

The target of test [4] is T1, Tyrosine-protein phosphatase non-receptor type 11 (Homo sapiens). The test can be described thus: Inhibition of GST-tagged SHP2. A digest of the protocol: (§2)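 GST-SHP-2 PTP domain (0.5 μg) preincubated 30 min at room temperature with compound or DMSO in 25 mM Tris-HCl pH 7.4, 50 mM NaCl, 5 mM DTT, 2.5 mM EDTA. Orthovanadate (100 μM) served as positive control.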
In the next test the test system is BaF3. As to the kind of experiment: Antiproliferative activity against IL3-stimulated mouse BA/F3 cells assessed as decrease in cell growth after 72 hrs by MTS assay. In kind it is functional, cell-based. In a few lines: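 Ba/F3 (IL-3-dependent murine pro-B line) seeded at 2×10⁴ cells/well in RPMI-1640 with 10% FBS and mouse IL-3 (1 ng/mL), plus compound at 100 or 200 μM or DMSO. Cell number read by MTS after 72 h.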
(In general: Tetrazolium dyes change colour on reduction, which living cells bring about.)

Test [5] addresses T3, Tyrosine-protein phosphatase non-receptor type 11 (Mus musculus). The test can be described thus: Inhibition of SHP2 assessed as blockade of IL3-induced ERK1/ERK2 activation in mouse Ba/F3 cells by immunoblotting. In kind it is cell-based. As to conditions: BaF3. In a few lines: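 Ba/F3 cells deprived of IL-3 for 8 h, treated with compound 1 h before stimulation with IL-3 (2 ng/mL), and harvested at several times. Lysates immunoblotted for phospho-Erk, then stripped and reprobed for pan-Erk as loading control.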
On the technique in general: Immunoblotting shows a protein as a band on a membrane.

Test [6] has as its target T1, Tyrosine-protein phosphatase non-receptor type 11 (Homo sapiens). The test can be described thus: Inhibition of GST-tagged SHP2 at 100 uM. A digest of the protocol:
as §2

The target of test [7] is Tyrosine-protein phosphatase non-receptor type 6 (Homo sapiens) (UniProt P29350). The test can be described thus: Inhibition of GST-tagged SHP1.
The target in test [8] is T4, Tyrosine-protein phosphatase non-receptor type 2 (Homo sapiens) (UniProt P17706).
T4 sequence (whole entry): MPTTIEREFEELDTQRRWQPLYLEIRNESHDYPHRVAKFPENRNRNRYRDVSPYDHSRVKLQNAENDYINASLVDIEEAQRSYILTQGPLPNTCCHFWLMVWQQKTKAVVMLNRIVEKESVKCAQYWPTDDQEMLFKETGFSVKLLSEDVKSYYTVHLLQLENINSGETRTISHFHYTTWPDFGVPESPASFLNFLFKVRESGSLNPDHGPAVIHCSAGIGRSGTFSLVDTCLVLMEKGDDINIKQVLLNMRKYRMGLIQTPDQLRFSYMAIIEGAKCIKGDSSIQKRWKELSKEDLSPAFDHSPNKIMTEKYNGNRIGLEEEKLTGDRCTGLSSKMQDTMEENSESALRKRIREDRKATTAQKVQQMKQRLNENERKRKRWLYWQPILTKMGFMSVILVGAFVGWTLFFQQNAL
The test can be described thus: Inhibition of GST-tagged TC-PTP.

Test [9] concerns the target T1, Tyrosine-protein phosphatase non-receptor type 11 (Homo sapiens). The test can be described thus: Inhibition of GST-tagged SHP2 at 200 uM. A digest of the protocol:
as §2

Test [10] has as its target T5, Receptor-type tyrosine-protein phosphatase C (Homo sapiens) (UniProt P08575).
T5 sequence (whole entry): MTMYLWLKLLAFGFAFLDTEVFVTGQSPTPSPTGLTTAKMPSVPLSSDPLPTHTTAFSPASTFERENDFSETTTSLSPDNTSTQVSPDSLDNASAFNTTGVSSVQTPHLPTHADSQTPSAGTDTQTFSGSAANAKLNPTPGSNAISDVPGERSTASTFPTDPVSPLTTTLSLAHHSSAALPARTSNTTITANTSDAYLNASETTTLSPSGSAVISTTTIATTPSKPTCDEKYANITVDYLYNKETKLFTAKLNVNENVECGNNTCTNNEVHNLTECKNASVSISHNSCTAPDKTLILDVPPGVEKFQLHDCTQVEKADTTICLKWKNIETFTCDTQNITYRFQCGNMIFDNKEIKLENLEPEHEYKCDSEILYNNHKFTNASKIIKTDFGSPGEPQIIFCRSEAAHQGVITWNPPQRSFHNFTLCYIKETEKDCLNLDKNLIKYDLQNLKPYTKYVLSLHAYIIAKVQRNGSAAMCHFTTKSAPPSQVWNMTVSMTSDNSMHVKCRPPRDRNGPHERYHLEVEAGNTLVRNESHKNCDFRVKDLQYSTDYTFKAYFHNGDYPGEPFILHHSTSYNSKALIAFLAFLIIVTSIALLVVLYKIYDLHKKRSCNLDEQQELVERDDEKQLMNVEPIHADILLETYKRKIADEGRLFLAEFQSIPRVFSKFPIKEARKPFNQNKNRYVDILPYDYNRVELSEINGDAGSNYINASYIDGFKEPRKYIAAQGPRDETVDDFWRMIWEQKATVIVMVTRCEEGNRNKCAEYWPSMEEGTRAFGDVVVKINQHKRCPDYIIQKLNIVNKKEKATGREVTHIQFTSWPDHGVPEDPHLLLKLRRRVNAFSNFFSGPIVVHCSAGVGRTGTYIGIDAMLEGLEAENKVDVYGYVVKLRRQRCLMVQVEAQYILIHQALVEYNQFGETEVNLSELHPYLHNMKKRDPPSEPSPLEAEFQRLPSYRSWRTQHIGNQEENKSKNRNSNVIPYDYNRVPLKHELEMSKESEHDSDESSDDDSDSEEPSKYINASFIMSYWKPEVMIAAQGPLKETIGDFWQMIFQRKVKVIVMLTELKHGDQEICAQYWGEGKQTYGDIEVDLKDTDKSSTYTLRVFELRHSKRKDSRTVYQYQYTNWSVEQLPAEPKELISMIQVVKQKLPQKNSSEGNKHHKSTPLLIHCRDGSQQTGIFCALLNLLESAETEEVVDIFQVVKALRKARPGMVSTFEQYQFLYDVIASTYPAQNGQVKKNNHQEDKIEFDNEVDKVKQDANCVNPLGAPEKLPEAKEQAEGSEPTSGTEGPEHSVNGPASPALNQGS
As to the kind of experiment: Inhibition of GST-tagged CD45.

SMILES strings stand for the structures. Where a chain is given by its changes, count along the chain named. Calls of active or inactive are those of the source. No cut-off for these calls is given here.

Chain of Tyrosine-protein phosphatase non-receptor type 6 (Homo sapiens) (P29350 whole entry): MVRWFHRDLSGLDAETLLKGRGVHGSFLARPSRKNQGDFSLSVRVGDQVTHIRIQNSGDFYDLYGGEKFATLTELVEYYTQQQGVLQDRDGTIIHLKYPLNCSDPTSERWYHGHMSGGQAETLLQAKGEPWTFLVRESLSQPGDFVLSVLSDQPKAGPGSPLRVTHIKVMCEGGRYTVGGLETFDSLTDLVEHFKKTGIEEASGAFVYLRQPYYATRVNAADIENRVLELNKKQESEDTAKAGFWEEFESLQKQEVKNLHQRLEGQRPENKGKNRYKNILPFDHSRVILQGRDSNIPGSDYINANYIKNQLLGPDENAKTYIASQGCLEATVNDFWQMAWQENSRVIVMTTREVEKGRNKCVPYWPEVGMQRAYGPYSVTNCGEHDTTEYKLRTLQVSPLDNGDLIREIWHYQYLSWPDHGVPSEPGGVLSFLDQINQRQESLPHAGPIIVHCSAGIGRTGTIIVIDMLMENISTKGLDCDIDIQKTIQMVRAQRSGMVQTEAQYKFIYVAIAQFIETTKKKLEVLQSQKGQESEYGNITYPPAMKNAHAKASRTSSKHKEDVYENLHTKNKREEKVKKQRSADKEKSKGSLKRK

Turning to `NS(=O)(=O)c1ccc(CCNC(=O)c2ccc(Cn3c(=S)[nH]c4ccc(Br)cc4c3=O)cc2)cc1`, the result (in [1]; in [2]; in test [3]; with BaF3; in test [5]) was Active. For the same compound, the Activity result in test [4] is “Dose-dependent effect”. The inhibition in test [6] stood at 55%.
With `Cc1cc(C)c2c(c1)[nH]c1nnc(SCC(=O)NCc3cccs3)nc12`, the result in test [1], in test [2], in [3] and in [5] was Active. Moreover, the Activity result in test [4] is “Dose-dependent effect”. Besides, the inhibition in test [6] amounted to 50%.
`O=C(CCCn1c(=O)c2cccn2c2cccnc21)NCc1ccccc1F`: the Activity entry in [4] is “Dose-dependent effect”. The same compound gave an inhibition in [6] of 45%.
With `NNc1ccc(S(=O)(=O)O)cc1`, the Activity result in [4] is “Dose-dependent effect”. The result in test [7] and in test [9] was Active. The result in test [8] and in [10] was inactive. For the same compound, the inhibition in test [6] was determined as 70%.
In the case of `CNC(=S)NNC(=O)CSCCS(=O)(=O)c1ccccc1`, the outcome in test [1] was inactive. In addition, in [4], the Activity entry is “Dose-dependent effect”.
For `CNC(=S)NNC(=O)c1csc(-c2cccs2)n1`, the Activity result in test [4] was “Dose-dependent effect”. In test [6], the inhibition was 40%.
`CSc1ccc(C2C(C#N)=C(N)Oc3[nH]nc(-c4ccccc4Cl)c32)cc1` (stereo unspecified): the result in test [1] was Active. For the same compound, in test [4], the Activity entry is “Dose-dependent effect”.
Regarding `CCc1ccc(OCC(=O)Nc2ccc(S(N)(=O)=O)cc2)cc1`, the outcome in test [1] was inactive. Also, the Activity entry in test [4] was “Dose-dependent effect”.
Consider `NC(N)=NN[C@@H]1O[C@H](CO)[C@@H](O)[C@H](O)[C@H]1O`, for which the outcome in [1] was inactive. Further, the Activity result in test [4] was “Dose-dependent effect”.
